Assay results taken from ChEMBL document CHEMBL4118256, “Second Generation of Mannich Base-Type Derivatives with in Vivo Activity against Trypanosoma cruzi” (J Med Chem, 2018).
Calls of active or inactive are those of the source. No cut-off for these calls is given here.

What was measured:
Mus musculus = assay: Toxicity in Balb/c mouse assessed as reduction in body mass at […], po once daily for 5 consecutive days starting from day 10 post infection relative to control; assay type: organism-based; design: scale not given: the % may be the effect or the level left; conditions: in vivo
Method in brief: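 Infected female BALB/c mice, six per group, received oral doses of 20 mg·kg^-1/day for 5 consecutive days (total 100 mg·kg^-1) in 5% DMSO/0.5% HPMC vehicle, from day 10 or day 75 pi. Body mass and deaths were monitored during and after treatment.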

Trypanosoma cruzi [1] = assay: Trypanocidal activity against Trypanosoma cruzi MHOM/Pe/2011/Arequipa DTU 5 amastigotes infected in African green monkey Vero cells assessed as infected cells at 50 uM after 72 hrs by Giemsa-staining based microscopic assay relative to control; assay type: functional
Method in brief: (§1)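 Infected Vero cell cultures were exposed for 72 h to a range of concentrations. Infected cells were counted microscopically on Giemsa-stained preparations and expressed relative to infected untreated controls. Values are means of three separate determinations; IC50 was derived by curve fitting.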

Trypanosoma cruzi [2] = assay: Trypanocidal activity against Trypanosoma cruzi TINF/CH/1956/Tulahuen DTU 6 amastigotes infected in African green monkey Vero cells after 72 hrs by Giemsa-staining based microscopic assay; assay type: functional, organism-based; conditions: TINF/CH/1956/Tulahuen DTU 6, Vero
Method in brief: (§2)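 Vero cells were seeded at 1×10^4/well on coverslips. After 24 h they were infected with culture-derived trypomastigotes (MOI 1:10, 24 h), then washed. Compounds were added at 100–0.2 µM (DMSO 0.01% v/v) for 72 h at 37 °C, 5% CO2. Slides were methanol-fixed and Giemsa-stained; amastigotes and infected cells were counted over 500 host cells. IC50 was derived by curve fitting; triplicate wells, four separate determinations.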

[3] = Selectivity index, ratio of IC50 for African green monkey Vero cells to IC50 for Trypanosoma cruzi IRHOD/CO/2008/SN3 DTU 1 amastigotes infected in African green monkey Vero cells; assay type: toxicity; conditions: read-out: Ratio IC50
Method in brief: (§3)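 SI is Vero IC50 divided by the IC50 for the stated parasite form. For Vero cytotoxicity, cells were seeded at 1.25×10^4 mL^-1 with compounds at 1000–1 µM, incubated 48 h, then given resazurin for a further 24 h (72 h total), with absorbance read at 570/600 nm. Triplicate, four determinations.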

[4] = Selectivity index, ratio of IC50 for African green monkey Vero cells to IC50 for Trypanosoma cruzi IRHOD/CO/2008/SN3 DTU 1 trypamastigotes derived from infected Balb/c albino mouse; assay type: toxicity; conditions: read-out: Ratio IC50; method in brief: as §3
Trypanosoma cruzi [5] = assay: Antitrypanosomal activity against Trypanosoma cruzi MHOM/Pe/2011/Arequipa DTU 5 epimastigotes assessed as effect on parasite glycolytic pathway by measuring increase in succinate excretion at IC25 after 72 hrs by 1H NMR method relative to control; assay type: functional
Method in brief: (§4)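 Arequipa epimastigotes exposed at IC25 for 72 h alongside an untreated control. Excreted catabolites were analysed by 1H NMR, and each peak is reported as % variation versus the control. Three separate determinations.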

[6] = Selectivity index, ratio of IC50 for African green monkey Vero cells to IC50 for Trypanosoma cruzi IRHOD/CO/2008/SN3 DTU 1 epimastigotes; assay type: toxicity; conditions: read-out: Ratio IC50; method in brief: as §3
Trypanosoma cruzi [7] = assay: Antitrypanosomal activity against Trypanosoma cruzi MHOM/Pe/2011/Arequipa DTU 5 epimastigotes assessed as reduction in mitochondrial membrane potential at IC25 after 72 hrs by Rho123 staining based flow cytometry relative to control; assay type: functional; design: scale not given: the % may be the effect or the level left
Method in brief: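 Arequipa epimastigotes were exposed at IC25 for 72 h, then labelled with Rhodamine 123 and analysed by flow cytometry. Result is % alteration in mitochondrial membrane potential versus untreated control.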

Trypanosoma cruzi [8] = assay: Trypanocidal activity against Trypanosoma cruzi MHOM/Pe/2011/Arequipa DTU 5 amastigotes infected in African green monkey Vero cells assessed as reduction in infected cells after 72 hrs by Giemsa-staining based microscopic assay; assay type: functional, organism-based; conditions: MHOM/Pe/2011/Arequipa DTU 5, Vero; method in brief: as §1
[9] = Selectivity index, ratio of IC50 for African green monkey Vero cells to IC50 for Trypanosoma cruzi TINF/CH/1956/Tulahuen DTU 6 trypamastigotes derived from infected Balb/c albino mouse; assay type: toxicity; conditions: read-out: Ratio IC50; method in brief: as §3
Trypanosoma cruzi [10] = assay: Trypanocidal activity against Trypanosoma cruzi IRHOD/CO/2008/SN3 DTU 1 amastigotes infected in African green monkey Vero cells after 72 hrs by Giemsa-staining based microscopic assay; assay type: functional, organism-based; conditions: IRHOD/CO/2008/SN3 DTU 1, Vero; method in brief: as §2
Superoxide dismutase = biological target: T1, Superoxide dismutase (Trypanosoma cruzi (strain CL Brener), UniProt Q4DCQ3); assay: Inhibition of Trypanosoma cruzi MHOM/Pe/2011/Arequipa DTU 5 epimastigotes Fe-SOD by UV-Visible spectrophotometric method
T1 sequence (Q4DCQ3 whole entry): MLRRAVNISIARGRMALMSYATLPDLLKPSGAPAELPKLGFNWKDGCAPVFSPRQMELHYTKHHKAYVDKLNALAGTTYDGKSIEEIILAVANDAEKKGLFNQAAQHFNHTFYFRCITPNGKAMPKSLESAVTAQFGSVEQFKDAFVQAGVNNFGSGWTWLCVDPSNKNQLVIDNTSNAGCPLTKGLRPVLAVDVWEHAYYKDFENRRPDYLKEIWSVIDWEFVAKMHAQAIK
Method in brief: (§5)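 SOD activity of parasite Fe-SOD and human CuZn-SOD was measured spectrophotometrically by the Beyer and Fridovich method, with compounds at 1–100 µM. Values are averages of three rate determinations; IC50 was obtained by linear regression and differences were tested by Newman-Keuls.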

Trypanosoma cruzi [11] = assay: Antitrypanosomal activity against Trypanosoma cruzi MHOM/Pe/2011/Arequipa DTU 5 epimastigotes assessed as effect on parasite glycolytic pathway by measuring reduction in pyruvate excretion at IC25 after 72 hrs by 1H NMR method; assay type: functional, organism-based; method in brief: as §4
[12] = Selectivity index, ratio of IC50 for African green monkey Vero cells to IC50 for Trypanosoma cruzi MHOM/Pe/2011/Arequipa DTU 5 trypamastigotes derived from infected Balb/c albino mouse; assay type: toxicity; conditions: read-out: Ratio IC50; method in brief: as §3
[13] = biological target: T2, Superoxide dismutase (Trypanosoma cruzi (strain CL Brener)) (UniProt Q4DCQ3); assay: Inhibition of Trypanosoma cruzi MHOM/Pe/2011/Arequipa DTU 5 epimastigotes Fe-SOD at 50 uM by UV-Visible spectrophotometric method relative to control; method in brief: as §5
T2 sequence (whole entry): T1 sequence (Q4DCQ3 whole entry)

Trypanosoma cruzi [14] = assay: Trypanocidal activity against Trypanosoma cruzi TINF/CH/1956/Tulahuen DTU 6 epimastigotes after 48 hrs by resazurin dye based assay; assay type: functional, organism-based; conditions: TINF/CH/1956/Tulahuen DTU 6, 48 h
Method in brief: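 Exponential-phase epimastigotes were seeded at 5×10^5 mL^-1 with compounds at 100–0.2 µM (DMSO 0.01% v/v) at 28 °C. After 48 h, resazurin was added for another 24 h. SDS was then added and absorbance read at 570 and 600 nm.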

[15] = Selectivity index, ratio of IC50 for African green monkey Vero cells to IC50 for Trypanosoma cruzi MHOM/Pe/2011/Arequipa DTU 5 amastigotes infected in African green monkey Vero cells; assay type: toxicity; conditions: read-out: Ratio IC50; method in brief: as §3
Vero = assay: Cytotoxicity against African green monkey Vero cells assessed as reduction in cell viability after 72 hrs by resazurin dye based assay; conditions: Chlorocebus sabaeus
Method in brief: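 Vero monkey kidney cells grown at 37 °C, 5 % CO2, in RPMI with 10 % heat-inactivated FBS. Seeded at 1.25 × 10^4 mL-1 with compound at 1000 to 1 µM (DMSO 0.01 % v/v). After 48 h, resazurin added for a further 24 h, then SDS. Absorbance read at 570/600 nm. IC50 from triplicates in four separate determinations.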

Q: Which results are given for `COc1ccc(C(=O)CCN2CCN(c3ccc([N+](=O)[O-])cc3)CC2)cc1`?
A: Activity (Mus musculus): > 10%; Activity (Trypanosoma cruzi [1]): 52%; IC50 (Trypanosoma cruzi [2]): 33.6 µM; selectivity ratio [3]: 19.2; selectivity ratio [4]: 187; Activity (Trypanosoma cruzi [5]): >20%; selectivity ratio [6]: 26.7; Activity (Trypanosoma cruzi [7]): 76.3%; IC50 (Trypanosoma cruzi [8]): 47.9 µM; selectivity ratio [9]: 40.6; IC50 (Trypanosoma cruzi [10]): 30.5 µM; IC50 (Superoxide dismutase): 5 µM; Activity (Trypanosoma cruzi [11]): inactive; selectivity ratio [12]: 50.4; inhibition [13]: 100%; IC50 (Trypanosoma cruzi [14]): 37.4 µM; selectivity ratio [15]: 20; IC50 (Vero): 587 µM

Q: What does the source list for `O=C(Cn1ccnc1[N+](=O)[O-])NCc1ccccc1` [BENZNIDAZOLE]?
A: Activity (Trypanosoma cruzi [1]): 20%; IC50 (Trypanosoma cruzi [2]): 10 µM; Activity (Trypanosoma cruzi [7]): 35.4%; IC50 (Trypanosoma cruzi [8]): 15.1 µM; IC50 (Trypanosoma cruzi [14]): 19.7 µM; IC50 (Vero): 23.2 µM

Q: What does the source list for `COc1ccc(C(=O)CCN2CCN(c3ccc(F)cc3)CC2)cc1`?
A: Activity (Mus musculus): > 10%; Activity (Trypanosoma cruzi [1]): 7%; IC50 (Trypanosoma cruzi [2]): 1.6 µM; selectivity ratio [3]: 17.6; selectivity ratio [4]: 39.9; selectivity ratio [6]: 27.9; Activity (Trypanosoma cruzi [7]): 25.6%; IC50 (Trypanosoma cruzi [8]): 1.9 µM; selectivity ratio [9]: 47.4; IC50 (Trypanosoma cruzi [10]): 3.1 µM; IC50 (Superoxide dismutase): 7.8 µM; Activity (Trypanosoma cruzi [11]): Active; selectivity ratio [12]: 49.1; inhibition [13]: 100%; IC50 (Trypanosoma cruzi [14]): 1.8 µM; selectivity ratio [15]: 88.7; IC50 (Vero): 55 µM

Q: Which results are given for `COc1ccc(C(=O)CCN2CCN(c3ccc(Cl)cc3)CC2)cc1`?
A: Activity (Mus musculus): > 10%; Activity (Trypanosoma cruzi [1]): 15%; IC50 (Trypanosoma cruzi [2]): 3.8 µM; selectivity ratio [3]: 51.5; selectivity ratio [4]: 76.1; Activity (Trypanosoma cruzi [5]): 200%; selectivity ratio [6]: 47.8; Activity (Trypanosoma cruzi [7]): 27.4%; IC50 (Trypanosoma cruzi [8]): 6.4 µM; selectivity ratio [9]: 103; IC50 (Trypanosoma cruzi [10]): 5.8 µM; IC50 (Superoxide dismutase): 6.5 µM; Activity (Trypanosoma cruzi [11]): inactive; selectivity ratio [12]: 89.6; inhibition [13]: 100%; IC50 (Trypanosoma cruzi [14]): 7.3 µM; selectivity ratio [15]: 82.4; IC50 (Vero): 300 µM
